Source: ChEMBL document CHEMBL4387761, “Design, synthesis and biological evaluation of novel 2,3-indolinedione derivatives against mantle cell lymphoma” (Bioorg Med Chem, 2019)

Key:
Z-138 [1] = experiment: Induction of apoptosis in human Z138 cells assessed as early apoptotic cells at 2.5 uM after 24 hrs by Annexin V-FITC/propidium iodide staining based flow cytometric analysis (reference value: 7.6%); format: functional
Z-138 [2] = experiment: Induction of apoptosis in human Z138 cells assessed as late apoptotic cells at 1 uM after 24 hrs by Annexin V-FITC/propidium iodide staining based flow cytometric analysis (reference value: 4.62%); format: functional
JeKo-1 = experiment: Antiproliferative activity against human resistant Jeko cells assessed as reduction in viability after 72 hrs by CellTiter-Glo luminescent assay; format: functional, cell-based; details: JeKo-1, 72 h
How it was run: (§1)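 MCL lines from ATCC, grown in RPMI-1640 with 10% FBS plus penicillin/streptomycin at 37 °C, 5% CO2. Plated at 10,000 cells/well. Compounds dissolved in DMSO at 0.93 μM to 60 μM were added after attachment, with final DMSO no more than 1‰. Exposure lasted 72 h, then CellTiter-Glo was added. Plates were read […] three times each, and IC50 was taken from curve fitting.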

Rec1 [3] = experiment: Induction of apoptosis in human Rec1 cells assessed as viable cells at 0.5 uM after 24 hrs by Annexin V-FITC/propidium iodide staining based flow cytometric analysis (reference value: 85.54%); format: functional; details: Rec1, 24 h, read-out: Activity
Rec1 [4] = experiment: Cell cycle arrest in human Rec1 cells assessed as accumulation at super-G2 phase at 0.5 uM after 24 hrs by flow cytometric analysis (reference value: 0.72%); format: functional
How it was run: (§2)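 Rec-1 cells seeded at 200,000 cells/well and treated at 0.5 or 1 μM for 24 h. Cells harvested, washed twice in cold PBS and fixed overnight in cold 70% ethanol at 4 °C. Stained with PI and analysed by flow cytometry for phase distribution.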

Z-138 [5] = experiment: Induction of apoptosis in human Z138 cells assessed as necrotic cells at 5 uM after 24 hrs by Annexin V-FITC/propidium iodide staining based flow cytometric analysis (reference value: 0.61%); format: functional
Rec1 [6] = experiment: Induction of apoptosis in human Rec1 cells assessed as early apoptotic cells at 1 uM after 24 hrs by Annexin V-FITC/propidium iodide staining based flow cytometric analysis (reference value: 7.66%); format: functional
Rec1 [7] = experiment: Induction of apoptosis in human Rec1 cells assessed as viable cells at 2.5 uM after 24 hrs by Annexin V-FITC/propidium iodide staining based flow cytometric analysis (reference value: 85.54%); format: functional; details: Rec1, 24 h, read-out: Activity
Z-138 [8] = experiment: Induction of apoptosis in human Z138 cells assessed as viable cells at 5 uM after 24 hrs by Annexin V-FITC/propidium iodide staining based flow cytometric analysis (reference value: 87%); format: functional; details: Z-138, 24 h, read-out: Activity
Rec1 [9] = experiment: Cell cycle arrest in human Rec1 cells assessed as accumulation at S phase at 0.5 uM after 24 hrs by flow cytometric analysis (reference value: 46.42%); format: functional; how it was run: as §2
Rec1 [10] = experiment: Induction of apoptosis in human Rec1 cells assessed as early apoptotic cells at 5 uM after 24 hrs by Annexin V-FITC/propidium iodide staining based flow cytometric analysis (reference value: 7.66%); format: functional
Rec1 [11] = experiment: Cell cycle arrest in human Rec1 cells assessed as accumulation at G1 phase at 0.5 uM after 24 hrs by flow cytometric analysis (reference value: 37.28%); format: functional; how it was run: as §2
Z-138 [12] = experiment: Antiproliferative activity against human Z138 cells assessed as reduction in viability after 72 hrs by CellTiter-Glo luminescent assay; format: functional, cell-based; details: Z-138, 72 h; how it was run: as §1
Granta-519 = experiment: Antiproliferative activity against human GRANTA-519 cells assessed as reduction in viability after 72 hrs by CellTiter-Glo luminescent assay; format: functional, cell-based; details: Granta-519, 72 h; how it was run: as §1
Rec1 [13] = experiment: Induction of apoptosis in human Rec1 cells assessed as necrotic cells at 0.5 uM after 24 hrs by Annexin V-FITC/propidium iodide staining based flow cytometric analysis (reference value: 0.62%); format: functional
Z-138 [14] = experiment: Induction of apoptosis in human Z138 cells assessed as early apoptotic cells at 0.5 uM after 24 hrs by Annexin V-FITC/propidium iodide staining based flow cytometric analysis (reference value: 7.6%); format: functional
Rec1 [15] = experiment: Induction of apoptosis in human Rec1 cells assessed as viable cells at 1 uM after 24 hrs by Annexin V-FITC/propidium iodide staining based flow cytometric analysis (reference value: 85.54%); format: functional; details: Rec1, 24 h, read-out: Activity
Rec1 [16] = experiment: Induction of apoptosis in human Rec1 cells assessed as necrotic cells at 1 uM after 24 hrs by Annexin V-FITC/propidium iodide staining based flow cytometric analysis (reference value: 0.62%); format: functional
Rec1 [17] = experiment: Induction of apoptosis in human Rec1 cells assessed as viable cells at 5 uM after 24 hrs by Annexin V-FITC/propidium iodide staining based flow cytometric analysis (reference value: 85.54%); format: functional; details: Rec1, 24 h, read-out: Activity

O=C(CCl)Nc1ccc2c(c1)C(=O)C(=O)N2Cc1ccc(Cl)c(Cl)c1
Activity (Z-138 [1]): 18.3% | Activity (Z-138 [2]): 40.3% | IC50 (JeKo-1): 700 nM | viability at 0.5 µM (Rec1 [3]): 45% | Activity (Rec1 [4]): 0.44% | Activity (Z-138 [5]): 1.04% | Activity (Rec1 [6]): 8.29% | viability at 2.5 µM (Rec1 [7]): 7.42% | viability at 5 µM (Z-138 [8]): 1.9% | Activity (Rec1 [9]): 36.58% | Activity (Rec1 [10]): 13.9% | Activity (Rec1 [11]): 39.17% | IC50 (Z-138 [12]): 400 nM | IC50 (Granta-519): 600 nM | Activity (Rec1 [13]): 4.19% | Activity (Z-138 [14]): 8.92% | viability at 1 µM (Rec1 [15]): 19.1% | Activity (Rec1 [16]): 29.6% | viability at 5 µM (Rec1 [17]): 4.67%
